In ChEMBL document CHEMBL3351599, “Extending the N-linked aminopiperidine class to the mycobacterial gyrase domain: pharmacophore mapping from known antibacterial leads” (Eur J Med Chem, 2014):
Values after ≈ are worked out from the molar mass of the structure shown.

Key:
[1] = test system: Mycobacterium tuberculosis; test: Antimycobacterial activity against Mycobacterium tuberculosis H37Rv after 7 days by microplate alamar blue assay; type: functional; conditions: 168 h
Summary of the method: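 M. tuberculosis H37Rv inoculum taken from fresh LJ medium, resuspended in 7H9-S (7H9 broth, 0.1% casitone, 0.5% glycerol, OADC), adjusted to McFarland No. 1 and diluted 1:20. Two-fold serial dilutions were tested over a range of 25 to 0.78. Plates were incubated 7 days at 37 °C, then alamar blue was added and incubated overnight. Blue-to-pink colour change read as growth; MIC determined.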

[2] = test system: Mycobacterium tuberculosis; test: (§1) Inhibition of Mycobacterium tuberculosis GyrA/GyrB using relaxed pBR322 as substrate after 30 mins by DNA supercoiling assay
[3] = as §1
[4] = test system: Mycobacterium tuberculosis; test: Inhibition of Mycobacterium tuberculosis GyrA/GyrB using relaxed pBR322 as substrate at 0.97 uM after 30 mins by DNA supercoiling assay
Summary of the method: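 Gyrase supercoiling reaction: GyrA/GyrB heterotetramer (1 U), relaxed pBR322, 1 mM ATP, HEPES-KOH pH 7.9 buffer, 30 min at 37 °C. Compounds were tested in a series of 250, 62.5, 15.6, 3.9 and 0.97. Products were resolved on 1% agarose with ethidium staining, and inhibition was quantified relative to control.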

[5] = Selectivity index, ratio of CC50 for mouse RAW264.7 cells to MIC for Mycobacterium tuberculosis H37Rv; type: toxicity; conditions: read-out: Selectivity Index
Summary of the method: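 Ratio of CC50 to MABA MIC against H37Rv. […] MTT was added 4 h before the end, formazan was dissolved in DMSO and absorbance read at 560 nm. Each concentration was run in triplicate.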

[6] = Cytotoxicity against mouse RAW264.7 cells at 100 uM after 48 hrs by MTT assay; type: cell-based; conditions: read-out: INH
Summary of the method: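 Cells seeded at 5 × 10⁵ per well with test compound at a range of concentrations. Incubated 48 h at 37 °C under 5% CO₂/[…]. MTT reagent (10 mg mL⁻¹ stock) added about 4 h before the end. Plate centrifuged, supernatant removed and formazan dissolved in DMSO. Absorbance read at 560 nm against a blank. Triplicate wells per concentration.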

Compound	MIC [1]	inhibition [2]	IC50 [3]	inhibition [4]	selectivity ratio [5]	cytotoxicity at 48 h, 100 µM [6]
COc1cnc2ccc(=O)n(CCN3CCC(NC(=O)Nc4ccc(F)cc4)CC3)c2c1	0.62 µM (≈ 0.272 µg/mL)	Dose-dependent effect	0.078 µM	> 82%	> 161	31.5%
O=C(Nc1ccc([N+](=O)[O-])cc1)NC1CCN(CCn2c(=O)ccc3ncc(F)cc32)CC1	3.77 µM (≈ 1.71 µg/mL)	–	0.25 µM	> 70%	> 26.5	38.6%
